Results as given in ChEMBL document CHEMBL1130113 (J Med Chem, 1997).
Where a SMILES comes first, the peptide text is derived from it. [ ]: non-standard residue; d: D form. Aib = CC(C)(N)C(=O)O

How the values were obtained:
[1] = target: Delta-type opioid receptor (Rattus norvegicus, UniProt P33533); test: Affinity was assessed using competitive binding assay labeled with [3H]DPDPE (6.3 nM) for Opioid receptor delta 1
In short: (§1)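 Rat brain synaptosomal membranes, preincubated, in duplicate tubes. Buffer 50 mM HEPES pH 7.5, 5 mM MgCl2, glycerol, protease inhibitors. Equilibrium incubation 120 min at room temperature (22-23 °C). Labeled peptide displaced by 6-14 analogue concentrations spanning a 1000-fold range. Filtered on glass fiber and washed 3× with ice-cold buffer containing 0.01% BSA. Ki from IC50 by Cheng-Prusoff.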

[2] = target: Mu-type opioid receptor (Rattus norvegicus, UniProt P33535); test: Affinity was assessed using competitive binding assay labeled with [3H]- DAGO (1.28 nM) for Opioid receptor mu 1; in short: as §1
[3] = target: Mu-type opioid receptor (Cavia porcellus, UniProt P97266); test: Functional biological activity for mu opioid receptor was determined in vitro, on guinea pig ileum (GPI).; assay type: tissue-based
In short: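 A 2-3 cm guinea pig ileum segment was held in a 20 mL organ bath with 70 µM hexamethonium bromide and 0.125 µM mepyramine maleate, gassed with 95% O2/5% CO2 at 36 °C. Transmural stimulation used 0.5 ms square-wave pulses at 0.1 Hz, at 1.5× maximal-twitch voltage (~30 V). Twitch inhibition was read from dose-response curves against dermorphin or morphine.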

[4] = target: Delta-type opioid receptor (Mus musculus, UniProt P32300); test: Functional biological activity for Opioid receptor delta 1 was determined in vitro, on mouse vas deferens (MVD).; assay type: tissue-based
[5] = IC50 ratio measured as the IC50 value of GPI to that of MVD.; assay type: functional
[6] = target: Opioid receptors; mu & delta (Homo sapiens) (UniProt P41143+P35372); test: Selectivity ratio measured as the Ki ratio of mu receptor th that of delta receptor; assay type: protein assay
In short: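 Ratio of Ki values for mu and delta receptors. Both were measured in rat brain synaptosomal membranes in 50 mM HEPES pH 7.5 with 5 mM MgCl2, glycerol and protease inhibitors, for 120 min at 22-23 °C. Radioligand was displaced by 6-14 concentrations over a 1000-fold range. Bound ligand was collected by glass-fiber filtration, and Ki came from IC50 by Cheng-Prusoff.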

Sequence of Mu-type opioid receptor (Rattus norvegicus, UniProt P33535) (P33535 whole entry): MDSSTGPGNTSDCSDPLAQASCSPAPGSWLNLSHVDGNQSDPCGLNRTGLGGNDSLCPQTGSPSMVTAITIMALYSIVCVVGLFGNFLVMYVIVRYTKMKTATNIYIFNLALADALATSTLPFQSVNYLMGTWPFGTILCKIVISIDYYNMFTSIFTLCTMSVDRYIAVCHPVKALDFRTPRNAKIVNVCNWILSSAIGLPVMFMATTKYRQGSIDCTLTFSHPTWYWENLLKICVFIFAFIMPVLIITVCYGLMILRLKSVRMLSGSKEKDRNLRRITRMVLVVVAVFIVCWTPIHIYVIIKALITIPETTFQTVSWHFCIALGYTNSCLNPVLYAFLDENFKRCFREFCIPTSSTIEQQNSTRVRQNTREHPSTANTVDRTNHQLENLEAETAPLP
Sequence of Delta-type opioid receptor (Rattus norvegicus, UniProt P33533) (P33533 whole entry): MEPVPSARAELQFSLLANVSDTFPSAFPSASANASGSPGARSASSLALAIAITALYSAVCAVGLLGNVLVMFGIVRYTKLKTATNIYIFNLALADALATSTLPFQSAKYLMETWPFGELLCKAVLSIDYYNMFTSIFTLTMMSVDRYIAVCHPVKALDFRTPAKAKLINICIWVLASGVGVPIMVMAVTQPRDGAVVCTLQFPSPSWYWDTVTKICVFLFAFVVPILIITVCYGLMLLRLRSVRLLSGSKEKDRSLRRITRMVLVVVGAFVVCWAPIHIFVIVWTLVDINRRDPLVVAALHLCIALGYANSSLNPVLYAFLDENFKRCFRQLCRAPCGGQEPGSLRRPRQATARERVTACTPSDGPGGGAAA
Sequence of Delta-type opioid receptor (Mus musculus, UniProt P32300) (P32300 whole entry): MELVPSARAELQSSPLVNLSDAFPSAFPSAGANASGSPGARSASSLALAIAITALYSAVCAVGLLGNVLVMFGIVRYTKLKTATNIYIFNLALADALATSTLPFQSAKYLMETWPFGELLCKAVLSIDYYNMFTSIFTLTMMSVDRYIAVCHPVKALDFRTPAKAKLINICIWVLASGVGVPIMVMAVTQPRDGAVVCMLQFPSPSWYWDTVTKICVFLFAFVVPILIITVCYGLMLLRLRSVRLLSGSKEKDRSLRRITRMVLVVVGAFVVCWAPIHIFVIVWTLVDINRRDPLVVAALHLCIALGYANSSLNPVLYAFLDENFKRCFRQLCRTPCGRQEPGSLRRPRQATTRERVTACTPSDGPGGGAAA
Sequence of Mu-type opioid receptor (Cavia porcellus, UniProt P97266) (P97266 whole entry): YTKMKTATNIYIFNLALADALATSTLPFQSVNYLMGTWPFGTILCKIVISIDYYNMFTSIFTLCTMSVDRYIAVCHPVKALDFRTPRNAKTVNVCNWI
Sequence of Opioid receptors; mu & delta (Homo sapiens) (P35372 whole entry, looked up): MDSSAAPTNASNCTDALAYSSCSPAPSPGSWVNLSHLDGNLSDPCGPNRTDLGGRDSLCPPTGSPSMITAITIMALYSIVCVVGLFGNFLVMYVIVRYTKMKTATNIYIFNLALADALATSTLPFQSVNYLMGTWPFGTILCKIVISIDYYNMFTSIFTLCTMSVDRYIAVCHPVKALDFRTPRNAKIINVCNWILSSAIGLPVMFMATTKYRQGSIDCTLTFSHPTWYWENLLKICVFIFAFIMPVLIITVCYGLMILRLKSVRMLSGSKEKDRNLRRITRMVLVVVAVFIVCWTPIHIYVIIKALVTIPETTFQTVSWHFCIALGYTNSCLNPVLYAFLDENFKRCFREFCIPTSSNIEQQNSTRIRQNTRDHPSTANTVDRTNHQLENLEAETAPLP
Sequence of Opioid receptors; mu & delta (Homo sapiens) (P41143 whole entry, looked up): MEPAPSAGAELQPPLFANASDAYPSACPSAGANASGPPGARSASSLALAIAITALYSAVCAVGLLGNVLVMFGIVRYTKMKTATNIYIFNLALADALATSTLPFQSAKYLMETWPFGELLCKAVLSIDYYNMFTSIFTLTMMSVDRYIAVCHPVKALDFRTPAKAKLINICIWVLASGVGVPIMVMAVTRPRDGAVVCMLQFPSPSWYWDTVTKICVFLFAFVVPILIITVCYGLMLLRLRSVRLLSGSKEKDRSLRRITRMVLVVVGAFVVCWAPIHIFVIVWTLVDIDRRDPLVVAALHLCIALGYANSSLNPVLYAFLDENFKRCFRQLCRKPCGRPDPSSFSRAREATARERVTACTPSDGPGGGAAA

SMILES | Ki [1] [nM] | Ki [2] [nM] | IC50 [3] [nM] | IC50 [4] [nM] | IC50 ratio [5] | Selectivity ratio [6]
CC(C)[C@H](NC(=O)[C@H](CC(=O)O)NC(=O)C(C)(C)NC(=O)C(C)(C)NC(=O)[C@@H](N)Cc1ccc(O)cc1)C(=O)N[C@H](C(=O)NCC(N)=O)C(C)C | 3.62 | 15200 | > 10 | 70 |  | 
CC(C)[C@H](NC(=O)[C@H](CC(=O)O)NC(=O)[C@@H](C)NC(=O)[C@@H](C)NC(=O)[C@@H](N)Cc1ccc(O)cc1)C(=O)N[C@H](C(=O)NCC(N)=O)C(C)C | 5.72 | 13600 |  |  |  | 
CC(C)[C@H](NC(=O)[C@H](CC(=O)O)NC(=O)[C@H](Cc1ccccc1)NC(=O)C(C)(C)NC(=O)[C@@H](N)Cc1ccc(O)cc1)C(=O)N[C@H](C(=O)NCC(N)=O)C(C)C (H-Y[Aib]FDVVG-NH2) | 0.12 | 1020 | > 10 | 1.44 | > 7000 | 
CC(C)[C@H](NC(=O)[C@H](CC(=O)O)NC(=O)C(C)(C)NC(=O)[C@@H](N)Cc1ccc(O)cc1)C(=O)N[C@H](C(=O)NCC(N)=O)C(C)C (H-Y[Aib]DVVG-NH2) | 2630 | 441000 |  |  |  | 
CC(C)[C@H](NC(=O)[C@@H](NC(=O)C(C)(C)NC(=O)[C@H](Cc1ccccc1)NC(=O)[C@@H](C)NC(=O)[C@@H](N)Cc1ccc(O)cc1)C(C)C)C(=O)NCC(N)=O | 0.2 | 0.43 | 4.5 | 0.36 | 13 | 
CC(NC(=O)[C@@H](N)Cc1ccc(O)cc1)C(=O)N[C@@H](Cc1ccccc1)C(=O)N[C@@H](CC(=O)O)C(=O)N[C@H](C(=O)N[C@H](C(=O)NCC(N)=O)C(C)C)C(C)C (single isomer, unassigned) [DELTORPHIN C] |  |  | 420 |  |  | 
CC(C)[C@H](NC(=O)[C@@H](NC(=O)C(C)(C)NC(=O)[C@H](Cc1ccccc1)NC(=O)[C@@H](C)NC(=O)[C@@H](N)Cc1ccc(O)cc1)C(C)C)C(=O)NCC(=O)O | 0.11 | 4.48 |  |  |  | 
CC(C)[C@H](NC(=O)[C@@H](NC(=O)[C@@H](CC(=O)O)NC(=O)C(C)(C)NC(=O)C(C)(C)NC(=O)[C@@H](N)Cc1ccc(O)cc1)C(C)C)C(=O)NCC(N)=O |  |  |  |  | > 21 | 
CC(C)[C@H](NC(=O)[C@H](CC(=O)O)NC(=O)C(C)(C)NC(=O)[C@@H](C)NC(=O)[C@@H](N)Cc1ccc(O)cc1)C(=O)N[C@H](C(=O)NCC(N)=O)C(C)C | 0.8 | 4540 | > 10 | 57.3 | > 175 | 5680
